Assay outcomes from PubChem BioAssay.
EBV gp42 inh = Epstein-Barr virus gp42 inhibitors, primary screen, biochemical, uHTS, fluorescence polarization. Glycoprotein 42 (Epstein-Barr virus (strain AG876)), Q1HVG2. Fluorescence polarization binding assay, mP read-out. inhibition, % (tested at 21.74 µM). hit rate 0.42% among 220,000. AID 1085, 2008; in the data active = inhibition above about 50%
GRK2 inh = compounds blocking aptamer binding on GRK2 – biochemical, human GRK2, bead flow cytometry, HTS, primary screen. Beta-adrenergic receptor kinase 1 (Homo sapiens), P25098. FAM-aptamer displacement from GRK2. inhibition of aptamer binding, % at 10 µM. hit rate 0.59% among 330,000. AID 488847, 2010;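 active = inhibition of aptamer binding above 40%, roughly 3 SD of noise, on plates passing a quality check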;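 note: median bead fluorescence of bound FAM aptamer so fluorescent compounds give negative values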
Keap1 Nrf2 FP = Keap1-Nrf2 protein-protein interaction inhibitors, primary screen, biochemical, fluorescence polarization, single point; inhibition, % at 9.4 µM; hit rate 0.15% among 340,000; Keap1 Kelch-Nrf2 peptide fluorescence polarization, 1536-well; Kelch-like ECH-associated protein 1 (Homo sapiens), Q14145; in the data active = inhibition above about 12%;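 note: human Keap1 Kelch domain with fluorescein labeled Nrf2 9mer peptide probe; 0% = neutral control wells and 100% = peptide positive control; higher means more block of Keap1 binding to Nrf2 peptide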
Target sequence (Q14145 whole entry, looked up, the tested form may be a part): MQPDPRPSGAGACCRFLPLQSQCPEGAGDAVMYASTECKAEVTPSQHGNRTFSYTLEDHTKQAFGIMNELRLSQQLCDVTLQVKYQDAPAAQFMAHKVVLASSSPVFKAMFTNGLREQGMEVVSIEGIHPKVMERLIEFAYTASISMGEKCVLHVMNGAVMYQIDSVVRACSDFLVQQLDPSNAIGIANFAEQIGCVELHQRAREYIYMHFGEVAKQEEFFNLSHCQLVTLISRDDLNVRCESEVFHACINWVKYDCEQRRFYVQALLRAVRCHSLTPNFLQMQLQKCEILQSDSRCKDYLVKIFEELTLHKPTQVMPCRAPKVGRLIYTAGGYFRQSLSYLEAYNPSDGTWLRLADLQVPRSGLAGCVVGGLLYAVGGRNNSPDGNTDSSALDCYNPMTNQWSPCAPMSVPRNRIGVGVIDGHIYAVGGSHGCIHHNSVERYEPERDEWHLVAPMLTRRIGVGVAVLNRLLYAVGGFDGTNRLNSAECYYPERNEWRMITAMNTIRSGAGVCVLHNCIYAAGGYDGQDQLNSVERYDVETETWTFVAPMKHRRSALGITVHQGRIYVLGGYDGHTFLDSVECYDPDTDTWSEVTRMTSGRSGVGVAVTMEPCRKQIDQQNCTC
MEX-5 binding = MEX-5 zinc finger RNA-binding disruptors – biochemical, C. elegans, fluorescence polarization, MLPCN library, primary screen. activity score (negative = inhibition of binding), % at 10 µM. AID 1832, 2009. hit rate 0.38% among 300,000. MEX-5/FITC-TCR2 RNA binding; stronger effect = lower value;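 active = inhibition past about -25% in most replicates, and total fluorescence under double the plate's negative control median, limit read from the data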;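 note: 0% = DMSO and -100% = 5 µM competing unlabeled TCR2 RNA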
T cell HTS = modulators of CD8 T cell-vesicle binding, primary screen, mouse 2C CD8+ T cells, flow cytometry | 2C CD8+ T cell-vesicle binding; stronger effect = lower value | response (vesicle binding), % at 7 µM | hit rate 0.068% among 330,000 | AID 2052, 2009;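 active = response, share of CD8 T cells binding vesicles, and their 90th percentile fluorescence all below set limits, cut at about 80% in these data, passing the limit was not always enough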;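 note: values below 100% mean blocked vesicle binding to the CD8+ T cells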
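Assay system – 2C mouse CD8+ T cells · Also added – QL9-loaded Drosophila micro-vesicles · Timing – Cell–vesicle co-incubation 1.5 h at 37 °C, staining 20 min on ice · Signal – flow cytometry of vesicle-bound cells · Measure – percent CD8+ FL2 mean versus row control · Controls – Peptide-free naked vesicles (low) and QL9 vesicles with 0.7% DMSO vehicle (high)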
LANA DNA inh = inhibitors of KSHV C-LANA binding to DNA, primary screen, biochemical, fluorescence polarization, FAM-LBS DNA, MBP-C-LANA, single point | Kaposi's sarcoma herpesvirus LANA C-terminal domain (residues 932-1162) DNA binding | inhibition, % at 9 µM | hit rate 0.078% among 340,000;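 active = highest replicate inhibition at or above 60% at 9 µM, even if other replicates fall short; inactive = all replicates below 60% inhibition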;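 note: 0% = neutral control wells and 100% = 4 µM acridine orange control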
GRK2 CP1 = GRK2 aptamer-displacing inhibitors, retest, confirmation, biochemical, cherry pick 1, bead flow cytometry. bead-bound GRK2, FAM-aptamer displacement. hit rate 4% among 2,000. aptamer displacement, % at 10 µM. shares compounds with GRK2 inh. AID 504451, 2011;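 active = aptamer displacement above 40%, near three times the noise of non-fluorescent compounds, on plates passing quality checks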;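 note: negative values mostly reflect intrinsic compound fluorescence rather than true enhancement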
Aptamer quench = fluorescent aptamer quenching in GRK2 counter-screen dose response; AID 504521; Fluorescent RNA aptamer beads, flow cytometry; stronger effect = higher value; shares compounds with GRK2 inh; fluorescence change (kMESF span), kMESF (test concentration not listed); 110 tested, under 10 active;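 active = compounds whose bead fluorescence drops by more than 37 kMESF across the dose range, marking them as dye quenchers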
FAM quench CP1 = quenches fluorescent RNA aptamer, GRK2 hit artifact. Carboxyfluorescein RNA aptamer on beads, flow cytometry quenching; stronger effect = lower value. fluorescence response (% of DMSO), % at 10 µM. shares compounds with GRK2 inh. AID 504580. 2,000 tested, under 10 active;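 active = compounds that quench the bead-bound fluorescent RNA probe, cutting fluorescence to under half of the solvent control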;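 note: counterscreen run without GRK2 so only probe quenching by compound is measured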
FAM quench DR = quenchers of FAM-labeled RNA aptamer fluorescence, dose response, artefact control for GRK2 aptamer binding project, biochemical, powder set 1, flow cytometry; Bead-bound FAM RNA aptamer fluorescence quenching; stronger effect = lower value; shares compounds with GRK2 inh; 35 tested, under 10 active; fluorescence ratio to DMSO, % at 11.1 µM;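 active = compounds that dim the fluorescent label, raw bead signal shifting by over 33 units between lowest and highest dose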
* marks the source's active call; other numbers are inactive results; i = inactive; . = no result given. Most compounds without a hit are left out; they make up all but 1.3% or so of the library.

SMILES	EBV gp42 inh	GRK2 inh	Keap1 Nrf2 FP	MEX-5 binding	T cell HTS	LANA DNA inh	GRK2 CP1	FAM quench CP1	others
O=S(=O)(Nc1ccc(O)c2ccccc12)c1cccs1	.	1	-2	-13	200	1	.	.
CCOC(=O)C1CCCN(S(=O)(=O)Cc2ccc(Cl)cc2)C1 (stereo unspecified)	.	0	0	0	263	6	.	.
CC(=O)c1cccc(NC(=O)/C(=C\c2cccnc2)NC(=O)c2ccc(C)cc2)c1	.	0	-5	2	175	0	.	.
O=C(C[n+]1cccc(CO)c1)Nc1nc2ccccc2s1	-1	42*	0	0	482	0	3	101
O=C(COc1ccccc1Cl)NNC(=O)Cn1[nH]c(=O)c2ccccc2c1=O	.	1	1	.	132	1	.	.
COCOc1ccc(C=O)c(OCOC)c1	.	98*	5	0	423	2	-1	100
COC(=O)c1ccc(Oc2ccc3nncn3n2)cc1	-10	49*	-7	-1	523	1	0	100
CC(C)CN(C(=O)COC(=O)CCC(=O)c1ccc(Cl)cc1)c1c(N)n(Cc2ccccc2)c(=O)[nH]c1=O	.	0	-4	3	391	-4	.	.
O=C(N/N=C/c1ccc(O)c([N+](=O)[O-])c1)C1CC1(c1ccccc1)c1ccccc1 (stereo unspecified)	-5	4	0	0	476	-1	.	.
C=CCn1c(SCC(=O)Nc2ccc(N3CCOCC3)cc2)nnc1-c1ccncc1	.	2	2	-3	283	0	.	.
Cn1c(C(=O)N2CCCC(C(=O)NCCCSC3CCCCC3)C2)cc2sccc21 (stereo unspecified)	-6	25	2	3	480	0	1	96
O=C(NCc1ccccc1Cl)c1cccc(NC2=NC3CS(=O)(=O)CC3S2)c1 (stereo unspecified)	.	2	-6	0	458	0	-2	97
CC1=C(C(=O)OCC2CCCCC2)C(c2ccc(O)cc2)NC(=O)N1 (stereo unspecified)	.	16	-4	1	646	1	-42	192
O=C(Cn1cc(C(F)(F)F)ccc1=O)N1CCCc2ccccc21	.	0	-2	.	343	-1	.	.
COc1ccccc1N1CCN(C(=O)c2cccc(S(=O)(=O)N3c4ccccc4CC3C)c2)CC1 (stereo unspecified)	.	.	-6	.	.	1	-4	96
COc1ccccc1NC(=O)NC1(C(=O)N2CCCCCC2)CCCCC1	-1	95*	-1	0	167	0	-3	95
Cc1cc2cc(CNC(=O)c3cccs3)ccc2n1C	19	40	0	0	204	0	.	.
Cc1ccc(CNC(=O)COC(=O)Cc2ccc(-c3ccccc3)cc2)cc1	7	0	-4	-2	178	-1	-3	99
Cc1cc(NC(=O)COc2ccccc2C)ccc1NC(=O)c1ccco1	.	0	-3	3	629	1	.	.
CCOc1ccc(N2CC(C(=O)Nc3ccccc3OC)CC2=O)cc1 (stereo unspecified)	0	0	-4	-3	230	0	.	.
COc1ccc(OC)c(/C=N/NC(=O)C(=O)N2CCCCCC2)c1	.	0	4	0	136	-4	.	.
O=C(CCS(=O)(=O)c1ccc(Br)s1)Nc1ccccc1Br	-4	88*	0	-1	498	0	12	94	Aptamer quench=-5.6;FAM quench DR=98
CCn1c(C(=O)O)c(CC(=O)N(C)c2ccc(OC)cc2OC)c2ccccc21	.	58*	-3	-3	246	-2	6	75
CN(c1cccc(NC(=O)c2ccc(Cl)c(S(=O)(=O)Nc3ccccc3)c2)c1)S(C)(=O)=O	2	3	5	0	165	-1	.	.
CN=Cc1nc(-c2ccccc2)oc1O	-3	0	0	6	230	0	.	.
SMILES	EBV gp42 inh	GRK2 inh	Keap1 Nrf2 FP	MEX-5 binding	T cell HTS	LANA DNA inh	GRK2 CP1	FAM quench CP1	others
Cc1cc(C)c(C(=O)Nc2ccc(S(=O)(=O)Nc3onc(C)c3C)cc2)c(C)c1	-5	37	1	.	835	-1	-5	98
O=C(O)c1cccc2cc(-c3ccccc3)oc(=O)c12	.	0	1	2	207	0	-3	94
CC(C)Cn1c(CN(C)Cc2ccccc2)nc2c1c(=O)n(C)c(=O)n2C	-9	76*	0	2	i	5	-4	98
CCN(CC)CCNC(=O)c1ccc(NC(C)=O)cc1	-11	0	-3	3	383	0	.	.
CN(C)[C@@H](CO)c1nnc([C@H](CCC(=O)O)NC(=O)C2CCNCC2)o1	-10	.	0	0	.	0	.	.
Cc1ccccc1CC1(CO)CCCN(Cc2cn[nH]c2-c2ccccc2)C1 (stereo unspecified)	5	0	-1	0	216	-1	.	.
Cc1cc(C)cc(C(=O)NCC(=O)OCC(=O)NCC(F)(F)F)c1	-16	96*	1	1	95	0	3	100
O=C(c1ccc(Cl)c(S(=O)(=O)NCc2ccccc2)c1)N1CCN(c2ccccn2)CC1	-21	2	-1	0	330	-1	-2	103
CCCCOC(=O)c1cc(C)nc2ccc(Br)cc12	-13	17	-1	-2	583	-1	-1	94
Cc1ccc2oc(C(=O)N(C)Cc3ccon3)c(C)c2c1	.	92*	-1	4	220	0	-1	104
COc1ccc(NC(=O)CCS(=O)(=O)c2ccc(Br)s2)cc1	.	87*	-2	0	423	2	43*	95	Aptamer quench=-2.3;FAM quench DR=97
